In brackets after ≈: the same amount, converted by molar mass. Activity calls are given as the source filed them. The rule behind the calls is not given here.
Assays:
Escherichia coli [1] = experiment: Antimicrobial activity against Escherichia coli TOP10 harboring Beta-lactamase OXA-105 by Etest; format: functional
Method in brief: (§1)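 MIC read by Etest on Mueller-Hinton agar at 37°C. Test strains were E. coli TOP10 and TOP10 recombinants carrying cloned OXA-23-like oxacillinase genes. Recombinant clones had been selected on kanamycin (30 μg/ml) plus amoxicillin (30 μg/ml), and cloned inserts were confirmed by double-strand sequencing.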

Escherichia coli [2] = experiment: Antimicrobial activity against Escherichia coli TOP10 harboring Beta-lactamase OXA-103 by Etest; format: functional; method in brief: as §1
Escherichia coli [3] = experiment: Antimicrobial activity against Escherichia coli TOP10 harboring Beta-lactamase OXA-102 by Etest; format: functional; method in brief: as §1
Escherichia coli [4] = experiment: Antimicrobial activity against Escherichia coli TOP10 by Etest; format: functional; method in brief: as §1
Escherichia coli [5] = experiment: Antimicrobial activity against Escherichia coli TOP10 harboring Beta-lactamase OXA-23 by Etest; format: functional; method in brief: as §1
[6] = tested on: Acinetobacter radioresistens; experiment: Antimicrobial activity against Acinetobacter radioresistens isolates by Etest; format: functional
Method in brief: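 MICs determined by Etest on Mueller-Hinton agar at 37°C; strains previously grown overnight at 37°C on Mueller-Hinton agar plates.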

Acinetobacter baumannii = experiment: Activity of beta lactamase OXA23 in Acinetobacter baumannii Ab13 assessed as compound hydrolysis rate per mg of protein by spectrophotometry
Method in brief: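 Crude culture extract (enzyme source) of the strain; hydrolysis followed by UV spectrophotometry with 100 μM benzylpenicillin or imipenem as substrate; rate expressed as U/mg of protein.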

| Structure (SMILES) | MIC (Escherichia coli [1]) [mg/L] | MIC (Escherichia coli [2]) [mg/L] | MIC (Escherichia coli [3]) [mg/L] | MIC (Escherichia coli [4]) [mg/L] | MIC (Escherichia coli [5]) [mg/L] | growth inhibition (GI) [6] | Activity (Acinetobacter baumannii) [U] |
| --- | --- | --- | --- | --- | --- | --- | --- |
| C[C@@H](O)[C@H]1C(=O)N2C(C(=O)O)=C(S[C@@H]3CN[C@H](C(=O)N(C)C)C3)[C@H](C)[C@H]12 [MEROPENEM] | 0.094 (≈ 0.245 µM) | 0.094 (≈ 0.245 µM) | 0.094 (≈ 0.245 µM) | 0.047 (≈ 0.123 µM) | 0.047 (≈ 0.123 µM) | Active |  |
| CC1(C)S[C@@H]2[C@H](NC(=O)Cc3ccccc3)C(=O)N2[C@H]1C(=O)O |  |  |  |  |  |  | 5 |
| C[C@@H](O)[C@H]1C(=O)N2C(C(=O)O)=C(SCCNC=N)C[C@H]12 [IMIPENEM ANHYDROUS] | 1 (≈ 3.34 µM) | 1 (≈ 3.34 µM) | 1 (≈ 3.34 µM) | 0.125 (≈ 0.418 µM) | 1 (≈ 3.34 µM) | Active | 0.2 |
| C[C@@H](O)[C@H]1C(=O)N2C(C(=O)O)=C(S[C@@H]3CN[C@H](C(=O)Nc4cccc(C(=O)O)c4)C3)[C@H](C)[C@H]12 [ERTAPENEM] | 0.125 (≈ 0.263 µM) | 0.125 (≈ 0.263 µM) | 0.125 (≈ 0.263 µM) | 0.004 (≈ 0.00841 µM) | 0.012 (≈ 0.0252 µM) | Active |  |
